IC50, Activity and inhibition data for two molecules are collected here from ChEMBL document CHEMBL3751842, “Novel triazolothiadiazines act as potent anticancer agents in liver cancer cells through Akt and ASK-1 proteins” (Bioorg Med Chem, 2016).

Data set [1] in a line: Cytotoxicity against human FOCUS cells assessed as growth inhibition after 72 hrs by sulforhodamine B assay. The format is functional, cell-based. The settings on record: Homo sapiens, FOCUS, 72 h; read-out: IC50. In a few lines:
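Cells were grown at 37°C, 5% CO2 in DMEM with 10% FBS. They were seeded at 1000–3000 cells/well, grown 24 h, then exposed to compound at 2.5–40 µM for 72 h. Cells were fixed in 10% TCA for 1 h at 4°C, stained with 0.4% SRB in 1% acetic acid for 10 min, and the dye solubilized in 10 mM Tris. Absorbance was read at 515 nm; runs were in triplicate; IC50 was calculated, with fits of R2 0.8–1 accepted.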
In general terms: The SRB assay estimates cell density from bound dye.

Data set [2] deals with T1, Mitogen-activated protein kinase kinase kinase 5 (Homo sapiens) (UniProt Q99683).
T1 sequence (whole entry): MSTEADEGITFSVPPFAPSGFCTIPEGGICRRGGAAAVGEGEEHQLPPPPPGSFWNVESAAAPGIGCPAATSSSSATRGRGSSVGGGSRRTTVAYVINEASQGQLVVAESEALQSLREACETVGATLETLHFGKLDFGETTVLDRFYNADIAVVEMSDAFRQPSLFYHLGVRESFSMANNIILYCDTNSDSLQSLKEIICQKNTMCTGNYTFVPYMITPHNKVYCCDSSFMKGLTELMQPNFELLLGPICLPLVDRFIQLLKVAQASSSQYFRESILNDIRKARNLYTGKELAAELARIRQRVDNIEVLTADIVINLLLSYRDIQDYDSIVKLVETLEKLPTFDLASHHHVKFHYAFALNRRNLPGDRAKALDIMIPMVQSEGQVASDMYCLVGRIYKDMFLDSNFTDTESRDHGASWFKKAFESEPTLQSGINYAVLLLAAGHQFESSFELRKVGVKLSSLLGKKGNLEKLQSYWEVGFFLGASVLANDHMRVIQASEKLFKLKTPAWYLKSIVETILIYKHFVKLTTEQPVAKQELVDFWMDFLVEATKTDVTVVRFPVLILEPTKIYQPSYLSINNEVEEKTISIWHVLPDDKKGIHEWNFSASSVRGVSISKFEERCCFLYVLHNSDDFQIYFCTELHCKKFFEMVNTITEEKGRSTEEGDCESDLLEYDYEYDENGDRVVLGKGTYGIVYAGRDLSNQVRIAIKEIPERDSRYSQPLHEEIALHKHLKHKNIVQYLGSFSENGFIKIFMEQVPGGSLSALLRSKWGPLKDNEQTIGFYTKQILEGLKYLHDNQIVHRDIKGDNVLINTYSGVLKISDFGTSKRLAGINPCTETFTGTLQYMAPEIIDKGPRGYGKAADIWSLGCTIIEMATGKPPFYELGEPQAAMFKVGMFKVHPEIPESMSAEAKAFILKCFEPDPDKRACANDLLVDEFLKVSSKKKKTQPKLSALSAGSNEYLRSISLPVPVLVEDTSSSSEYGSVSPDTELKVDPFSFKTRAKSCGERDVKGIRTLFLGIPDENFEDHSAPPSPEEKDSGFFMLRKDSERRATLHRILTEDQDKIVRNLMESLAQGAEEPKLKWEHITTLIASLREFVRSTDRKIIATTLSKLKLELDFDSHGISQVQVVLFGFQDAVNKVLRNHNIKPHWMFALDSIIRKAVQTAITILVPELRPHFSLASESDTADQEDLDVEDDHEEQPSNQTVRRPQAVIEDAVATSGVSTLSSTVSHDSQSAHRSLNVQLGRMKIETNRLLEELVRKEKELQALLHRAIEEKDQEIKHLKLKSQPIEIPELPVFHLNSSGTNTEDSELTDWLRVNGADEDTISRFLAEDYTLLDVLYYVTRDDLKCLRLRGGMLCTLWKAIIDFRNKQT
In words: Activation of ASK1 in human Mahlavu cells assessed as Ser966 phosphorylation after 24 to 48 hrs by Western blot analysis. The format is cell-based. In a few lines: (§1)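 Cells were exposed to compound or DMSO control for 24 or 48 h. Lysates were loaded at […] protein per lane and immunoblotted with antibodies diluted 1:100 to 1:500 in 5% BSA-TBS-T. Targets were p-Akt (Ser473), Akt, p-GSK3-α/β (Ser21/9), GSK3-α/β, SAPK/JNK, p-SAPK/JNK (Thr183/Tyr185), PARP, p-β-catenin, β-catenin, cyclin D1, p-ASK1 (S83) and p-ASK1 (S966). Actin served as the loading control.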
For orientation: In western blotting, separated proteins are transferred to a membrane and probed.

Data set [3] concerns Huh-7. In words: Induction of cell cycle arrest in human HuH7 cells assessed as accumulation at subG1 phase at 10 uM after 24 to 48 hrs by propidium iodide staining based FACS analysis. The data set is classed as functional. In a few lines:
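Huh7 cells were seeded at 300,000 per 100-mm dish. After 24 h they were treated with 10 µM compound or DMSO for 24 h and 48 h. Cells were trypsinized, fixed in ice-cold 70% ethanol and stored at −20 °C. They were then stained with propidium iodide and cell-cycle distribution, including SubG1, was read by flow cytometry.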
In general terms: In flow cytometry, cells or beads pass a laser one at a time.

A short description of data set [4]: Effect on un-phosphorylated beta-catenin level in human HuH7 cells after 24 to 48 hrs by Western blot analysis. The data set is classed as ADME, cell-based. The settings on record: huh-7. The essentials:
as §1

The subject of data set [5] is Huh-7. In words: Induction of oxidative stress in human HuH7 cells assessed as ROS accumulation at 10 uM after 48 hrs by DCFH-DA staining based fluorescence microscopy. The data set is classed as functional, cell-based. The essentials:
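Cells in 6-well dishes were treated with 10 µM compound or DMSO for 48 h. They were washed in PBS and stained for 15 min at 37°C in the dark with DCFH-DA solution (1 mM DCFH-DA, 10 mM glucose, 10 mM HEPES in PBS). After three PBS washes, cells were viewed by fluorescence microscopy. Selenium-deficient serum-free medium culture served as the positive control.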

Data set [6] has as its target T1, Mitogen-activated protein kinase kinase kinase 5 (Homo sapiens). In words: Activation of ASK1 in human HuH7 cells assessed as Ser83 phosphorylation after 24 to 48 hrs by Western blot analysis. The data set is classed as cell-based. The settings on record: Huh-7. In a few lines:
as §1

Data set [7] has the same target. In words: Activation of ASK1 in human Mahlavu cells assessed as Ser83 phosphorylation after 24 to 48 hrs by Western blot analysis. The format is cell-based. The essentials:
as §1

Data set [8] has as its target Glycogen synthase kinase-3 beta (Homo sapiens) (UniProt P49841). In words: Inhibition of GSK3beta phosphorylation in human Mahlavu cells after 24 to 48 hrs by Western blot analysis. The format is cell-based. In a few lines: as §1
For data set [9], the target named is T1, Mitogen-activated protein kinase kinase kinase 5 (Homo sapiens). In words: Activation of ASK1 in human HuH7 cells assessed as Ser966 phosphorylation after 24 to 48 hrs by Western blot analysis. The data set is classed as cell-based. The conditions noted are these: Huh-7. In a few lines: as §1

SMILES strings stand for the structures. Active and inactive are the calls of the source. No cut-off for these calls is given here.

Glycogen synthase kinase-3 beta (Homo sapiens), sequence (P49841 whole entry, looked up): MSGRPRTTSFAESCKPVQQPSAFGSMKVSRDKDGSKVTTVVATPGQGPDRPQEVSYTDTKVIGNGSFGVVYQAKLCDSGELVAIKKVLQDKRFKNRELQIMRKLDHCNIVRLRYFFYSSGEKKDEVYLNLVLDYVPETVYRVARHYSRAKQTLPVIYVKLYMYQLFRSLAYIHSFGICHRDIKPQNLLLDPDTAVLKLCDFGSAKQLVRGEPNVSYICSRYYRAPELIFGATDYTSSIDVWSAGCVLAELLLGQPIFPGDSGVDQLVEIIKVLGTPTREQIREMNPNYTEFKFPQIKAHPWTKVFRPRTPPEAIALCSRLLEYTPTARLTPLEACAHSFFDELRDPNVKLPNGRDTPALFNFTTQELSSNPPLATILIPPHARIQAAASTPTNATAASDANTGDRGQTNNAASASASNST

Regarding `Cc1ccc(C2=Nn3c(nnc3C(C)c3ccc(CC(C)C)cc3)SC2)cc1` (stereo not drawn), the IC50 in data set [1] is 6.8 µM. The outcome (in data set [2]; in the data set on Huh-7 [3]; in the data set on Huh-7 [5]; in data set [6]; in [7]; in [9]) was Active. Moreover, the Activity result in data set [4] is given as “Non-toxic”. Further, the inhibition entry in [8] is “Active”.

In the case of `COc1ccc(C2=Nn3c(nnc3C(C)c3ccc(CC(C)C)cc3)SC2)cc1` (stereo not drawn), in [1], the 50% inhibitory concentration (IC50) was determined as 2.4 µM. Further, the result (in [2]; in the data set on Huh-7 [3]; in the data set on Huh-7 [5]; in data set [6]; in [7]; in data set [9]) was Active. In addition, the Activity entry in data set [4] is recorded as “Non-toxic”. Further, the inhibition entry in data set [8] is “Active”.

By IC50 is commonly meant the point on the concentration scale where inhibition reaches its midpoint.
